This is an account of results in article PMC3563241 (Nuclear medicine and biology, 2012).

Several values for one entry are separate records, joined by “and”; a condition that tells them apart may be missing. Identical values can stand only once.

One may read the tissue uptake as the share of the injected amount in each gram of the tissue.

Data set [1] relates to B16F10 tumor-bearing mice. Nature of the data set: Small animal PET/CT imaging of B16F10 tumor-bearing mice. The conditions noted are these: 2 h post-injection. Format: in vivo, C57BL/6 mice. In short, it runs like this:
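Mice bearing B16F10 tumours received the ⁶⁴Cu-labelled conjugate by tail vein, 100 μCi (667 ng); half of the doses were premixed with 100 μg unlabelled ligand. PET/CT was done at 2 and 24 h under 1–2% isoflurane, with 15 or 30 min static scans and MAP reconstruction. CT-guided ROIs gave maximum SUV (nCi/mL × weight/injected dose), and tumour:background ratios were taken from MIP images (n = 2).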

The nature of data set [2]: Biodistribution studies in B16F10 tumor-bearing mice. Format: in vivo, C57BL/6 mice. Conditions: C57BL/6, mouse, iv, total radioactivity; for tissue uptake at 2 h: 14 μCi (14 ng); for tissue to tissue ratio at 2 h: 14 ng. In short, it runs like this: (§1)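 Subcutaneous B16F10 tumours (1 × 10⁷ cells in PBS:Matrigel 1:1) grown 14–21 d in 7-wk-old C57BL/6 mice. Mice (n = 5/group) were given the ⁶⁴Cu-labelled conjugate i.v., 14 μCi (14 ng; 1000 μCi/μg); the blocking group's dose was premixed with 50 μg unlabelled ligand. Animals were killed at 2 h, and tissues and tumour were weighed and gamma-counted. %ID/g was decay-corrected against an injected-dose standard; mean±SD.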

The subject of data set [3] is B16F10 tumor-bearing mice. The description is as above. The data set is classed as in vivo, C57BL/6 mice. The conditions noted are these: 2 h, co-administered with excess cold LLP2A (50 μg). In short, it runs like this: as §1
The target in a further data set is integrin α4β1 (VLA-4) (Mus musculus, UniProt P09055+Q00651). Nature of the data set: Saturation binding assay in B16F10 melanoma cells. The conditions noted are these: 4 °C, 2 h, 0.1–80 nM. The gist of the method: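 Binding medium was HBSS with 0.1% BSA and 1 mM Mn²⁺. Nonspecific binding was measured with 12 μg unlabelled ligand. After 2 h on ice, cells were rinsed, lysed in 0.5% SDS and gamma-counted. Counts were normalised to BCA protein, n=3 per point.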
integrin α4β1 (VLA-4), sequence (Q00651 41-1039): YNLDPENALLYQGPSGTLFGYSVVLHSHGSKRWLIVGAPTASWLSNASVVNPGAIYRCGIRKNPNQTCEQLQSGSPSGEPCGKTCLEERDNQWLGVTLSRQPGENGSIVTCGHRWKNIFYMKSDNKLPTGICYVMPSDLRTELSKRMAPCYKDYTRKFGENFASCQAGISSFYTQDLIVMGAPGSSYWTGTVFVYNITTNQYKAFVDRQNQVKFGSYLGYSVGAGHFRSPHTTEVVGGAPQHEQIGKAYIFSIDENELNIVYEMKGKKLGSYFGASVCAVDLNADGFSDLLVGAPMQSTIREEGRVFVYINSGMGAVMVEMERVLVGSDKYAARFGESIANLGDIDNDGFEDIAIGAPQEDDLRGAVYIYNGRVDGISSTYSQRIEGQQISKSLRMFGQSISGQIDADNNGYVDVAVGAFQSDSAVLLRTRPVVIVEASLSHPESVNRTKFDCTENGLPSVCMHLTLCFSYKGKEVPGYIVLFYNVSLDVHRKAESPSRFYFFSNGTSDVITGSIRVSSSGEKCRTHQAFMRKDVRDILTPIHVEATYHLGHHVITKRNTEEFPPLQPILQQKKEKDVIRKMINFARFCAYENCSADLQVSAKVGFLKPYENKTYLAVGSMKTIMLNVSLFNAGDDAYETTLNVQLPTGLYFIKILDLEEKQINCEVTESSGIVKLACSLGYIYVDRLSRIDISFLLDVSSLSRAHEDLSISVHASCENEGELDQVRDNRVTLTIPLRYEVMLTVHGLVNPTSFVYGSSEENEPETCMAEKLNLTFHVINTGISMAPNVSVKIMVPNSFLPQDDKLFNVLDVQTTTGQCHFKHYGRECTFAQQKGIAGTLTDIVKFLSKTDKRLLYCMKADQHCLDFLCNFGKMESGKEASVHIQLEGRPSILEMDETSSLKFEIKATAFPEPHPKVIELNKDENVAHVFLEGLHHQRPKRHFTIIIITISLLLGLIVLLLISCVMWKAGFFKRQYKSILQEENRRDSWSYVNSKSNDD
integrin α4β1 (VLA-4), sequence (P09055 21-798): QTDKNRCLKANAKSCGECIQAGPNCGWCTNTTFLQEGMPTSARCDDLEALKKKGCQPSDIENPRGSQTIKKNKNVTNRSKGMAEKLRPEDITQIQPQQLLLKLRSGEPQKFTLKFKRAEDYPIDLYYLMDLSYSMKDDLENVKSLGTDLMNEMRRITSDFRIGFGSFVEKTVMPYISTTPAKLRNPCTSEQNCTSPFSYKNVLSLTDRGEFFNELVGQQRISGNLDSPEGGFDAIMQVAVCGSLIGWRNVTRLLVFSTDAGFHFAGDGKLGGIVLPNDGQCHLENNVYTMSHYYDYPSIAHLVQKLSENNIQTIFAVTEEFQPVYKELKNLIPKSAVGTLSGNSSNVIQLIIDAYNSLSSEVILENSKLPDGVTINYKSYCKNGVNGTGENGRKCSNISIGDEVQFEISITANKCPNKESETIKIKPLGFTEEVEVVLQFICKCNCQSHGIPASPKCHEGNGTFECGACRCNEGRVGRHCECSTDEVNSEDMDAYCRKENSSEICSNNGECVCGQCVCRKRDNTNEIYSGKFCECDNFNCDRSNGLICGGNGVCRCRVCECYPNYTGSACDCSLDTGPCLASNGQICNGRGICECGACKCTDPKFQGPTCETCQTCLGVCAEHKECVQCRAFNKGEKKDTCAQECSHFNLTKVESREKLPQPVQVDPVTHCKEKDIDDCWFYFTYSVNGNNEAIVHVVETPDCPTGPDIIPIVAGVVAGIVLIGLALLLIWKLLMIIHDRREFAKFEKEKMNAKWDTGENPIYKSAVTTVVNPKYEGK

In data set [4] the test system is B16F10 tumor-bearing mice. The conditions noted are these: 2 h post-injection, 5 μCi (12.5 ng); previously published data; cited from earlier work.

Take `Cc1ccccc1NC(=O)Nc1ccc(CC(=O)N[C@@H](CCCCNC(=O)/C=C/c2cccnc2)C(=O)N[C@@H](CCCC(=O)O)C(=O)NC2(C(=O)NCCOCCOCCNC(=O)CCC(=O)NCCOCCOCCNC(=O)CCC(=O)N[C@@H](CCCCNC(=O)CN3CCCN4CCN(CCCN(CP(=O)(O)O)CC4)CC3)C(N)=O)CCCCC2)cc1` [^64Cu-CB-TE1A1P-LLP2A, metal not drawn]: the “Fold higher tumor to background ratio than ^64Cu-CB-TE2A-LLP2A” value in data set [1] was “more than 2 fold”. In addition, the tissue uptake at 2 h turned out to be 6.2 ± 1.7 %ID/g in data set [2] (bone); 3.2 ± 0.4 %ID/g in data set [2] (kidney); 2.3 ± 0.3 %ID/g in data set [2] (liver); 32.6 ± 19 %ID/g in data set [2] (marrow); 17.9 ± 2.3 %ID/g in data set [2] (spleen); 11.4 ± 2.3 %ID/g in data set [2] (tumor). The figures for the tissue to tissue ratio at 2 h in data set [2] (tumor / blood) and in data set [2] (tumor / muscle) were 19.5 ± 3 and 13 ± 1.4, respectively. The “Radiotracer uptake in tumor, spleen and bone in the presence of blocking agent” value in data set [3] is listed as “significantly reduced”. The “receptor concentration (Bmax)” value at integrin α4β1 (VLA-4) was 471 fmol/mg and 471 ± 14 fmol/mg.
Regarding `Cc1ccccc1NC(=O)Nc1ccc(CC(=O)N[C@@H](CCCCNC(=O)/C=C/c2cccnc2)C(=O)N[C@@H](CCCC(=O)O)C(=O)NC2(C(=O)NCCOCCOCCNC(=O)CCC(=O)NCCOCCOCCNC(=O)CCC(=O)N[C@@H](CCCCNC(=O)CN3CCCN4CCN(CCCN(CC(=O)O)CC4)CC3)C(N)=O)CCCCC2)cc1` [^64Cu-CB-TE2A-LLP2A, metal not drawn, reference compound], in data set [4], the “Tumor to blood ratio” value is on record as 4.2 ± 1.4 and the “Tumor to muscle ratio” value is 5.5 ± 0.9. For the same compound, the “receptor concentration (Bmax)” value on integrin α4β1 (VLA-4) is 304 fmol/mg and 304 ± 18 fmol/mg.
